Compound activity from PubChem.
An excerpt weighted towards active compounds, which were near 3.7% of everything screened.
KCNK3 block: human KCNK3 channel inhibition, primary screen | CHO-KCNK3 thallium flux, FluxOR fluorescence; stronger effect = lower value | B-score at 10 µM | 0.84% of 340,000 active | AID 602410;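 active means B-score under library mean minus 4 SD, starting fluorescence ratio at most library mean plus 5 SD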;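 further: more negative B-score means stronger inhibition of thallium flux through KCNK3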
KCNQ1 act: potentiators or activators of human KCNQ1 potassium channel; CHO-K1 KCNQ1, thallium flux FluxOR fluorescence; stronger effect = higher value; B-score at 10 µM; 0.35% of 310,000 active;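 active means fluorescence ratio B-score, a plate-corrected score, at least three library SD, with initial intensity B-score within 5 SD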
Target sequence (P51787 whole entry, looked up): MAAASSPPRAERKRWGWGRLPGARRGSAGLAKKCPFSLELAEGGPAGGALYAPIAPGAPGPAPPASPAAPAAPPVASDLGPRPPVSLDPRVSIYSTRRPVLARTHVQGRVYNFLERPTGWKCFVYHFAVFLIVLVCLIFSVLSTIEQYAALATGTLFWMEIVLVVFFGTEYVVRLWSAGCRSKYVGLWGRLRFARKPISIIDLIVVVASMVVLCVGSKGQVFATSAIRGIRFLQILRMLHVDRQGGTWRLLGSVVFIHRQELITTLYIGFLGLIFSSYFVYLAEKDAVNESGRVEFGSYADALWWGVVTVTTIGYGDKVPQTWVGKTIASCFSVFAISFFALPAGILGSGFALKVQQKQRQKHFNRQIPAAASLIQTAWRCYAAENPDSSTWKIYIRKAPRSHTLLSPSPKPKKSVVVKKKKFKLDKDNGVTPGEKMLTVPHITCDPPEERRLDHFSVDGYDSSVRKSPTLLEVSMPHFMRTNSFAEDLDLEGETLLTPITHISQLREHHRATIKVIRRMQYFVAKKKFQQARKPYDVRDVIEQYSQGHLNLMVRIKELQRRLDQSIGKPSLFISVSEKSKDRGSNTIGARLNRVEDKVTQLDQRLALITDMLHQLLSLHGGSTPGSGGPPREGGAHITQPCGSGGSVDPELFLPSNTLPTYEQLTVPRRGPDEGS
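Assay system: stable KCNQ1 CHO-K1 line; medium: assay buffer, equal DMSO in all wells; timing: 90 min dye loading and 20 min compound exposure, both at room temperature; technique: kinetic FluxOR thallium fluorescence, 10-s 1-Hz baseline, 110-s post-stimulus read; read-out basis: B score of baseline-normalized fluorescence ratio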
Kir21 block: Kir2.1 (mouse) channel inhibition | P35561 | HEK293-Kir2.1, FluxOR thallium flux fluorescence; stronger effect = lower value | B-score at 10 µM | 0.85% of 310,000 active | AID 1672;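 active means fluorescence ratio B-score at or below minus 3 SD of library scores, with starting-brightness B-score within 2 SD, cut at about -4.2 in these data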;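 further: channel flux triggered by added potassium and thallium sulfate stimulus; B-score of peak minus minimum fluorescence over baseline after thallium stimulus; more negative B-score means stronger Kir2.1 block with less thallium influx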
KCNQ1 block: inhibitors of human KCNQ1 potassium channel. P51787. CHO-K1 KCNQ1, FluxOR thallium flux fluorescence; stronger effect = higher value. B-score at 10 µM. 1.3% of 310,000 active. AID 2642;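 active means compounds whose thallium flux B-score, printed positive for inhibition, exceeds three library SD while starting fluorescence stays within three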;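 further: channel opened by potassium depolarization with thallium stimulus after 20 min compound exposure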
KCNK9 block: human KCNK9 channel inhibition; HEK293 KCNK9, FluxOR thallium flux fluorescence; stronger effect = lower value; Q9NPC2; 1.2% of 310,000 active; B-score at 10 µM;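 active means ratio B-score over 3 SD below the library mean, with starting fluorescence within 5 SD of its mean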;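 further: negative B-score means less thallium flux so channel inhibition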
hERG rescue: compounds protecting human hERG from proarrhythmic drug block. Q12809. AID 1511. activation (rescue from dofetilide block), less the hit threshold, % at 10 µM. CHO-hERG, FluxOR thallium flux, dofetilide IC70 present. 0.51% of 310,000 active;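 active means activation above the mean of controls blocked by dofetilide plus 5 SD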;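 further: thallium influx through hERG after potassium depolarization seen as dye fluorescence rise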
KCNQ1 block val: confirmation of human KCNQ1 potassium channel inhibitors; AID 588353; 93% of 1,600 active; inhibition, % at 10 µM; KCNQ1 cell line, FluxOR thallium flux fluorescence; shares compounds with KCNQ1 block;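 active means primary screen active, with duplicate mean exceeding buffer control mean plus 3 SD of buffer wells, cut at about 28% in these data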;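 further: 0% = buffer control ratio and 100% = XE991 inhibitor control ratio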
CHO KCNQ1 ctr: KCNQ1 inhibitor counter-screen hit in parental CHO cells. parental CHO-K1, FluxOR thallium flux fluorescence ratio; stronger effect = lower value; zero means no signal rise above baseline. 21% of 1,600 active. fluorescence ratio (Tl flux) at 10 µM. shares compounds with KCNQ1 block;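 active means mean of duplicate thallium-flux fluorescence ratios in parental host cells more than 5 SD below the buffer control mean, cut at about 0.38 in these data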;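 further: ratio is peak minus minimum fluorescence divided by baseline fluorescence; actives read low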
KCNQ1 APC inh: human KCNQ1 inhibition validated by electrophysiology; shares compounds with KCNQ1 block; 20% of 490 active; KCNQ1-CHO cells, automated patch clamp current; calls only at 10 µM; AID 624120;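 active means KCNQ1 current drop exceeding 3 SD of negative control wells, seen in both duplicate runs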;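 further: steady state current during a 2 s step from -80 to +40 mV; negative values mean current inhibition and positive values mean potentiation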
KCNQ2 inh: selectivity of KCNQ1 inhibitors: inhibition of rat KCNQ2 channel. AID 651746. 71% of 1,600 active. KCNQ2 cells, FluxOR thallium flux fluorescence. shares compounds with KCNQ1 block. inhibition, % at 10 µM;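 active means mean percent inhibition of the KCNQ2 thallium signal more than 5 SD above the buffer-only control wells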;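 further: KCNQ2 expressed in CHO cells; 0% = buffer control wells and 100% = XE-991 inhibitor control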
KCNQ1-KCNE1 inh: human KCNQ1/KCNE1 inhibition in KCNQ1 specificity screen. shares compounds with KCNQ1 block. KCNQ1/KCNE1 cells, FluxOR thallium flux fluorescence. inhibition, % at 10 µM. 77% of 1,600 active. AID 652147;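 active means mean percent inhibition of duplicate wells above the buffer-only control mean plus 3 SD of those controls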;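 further: 0% = buffer only wells and 100% = XE-991 inhibitor control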
KCNK9 block conf: human KCNK9 inhibitor confirmation. shares compounds with KCNK9 block. HEK293 KCNK9 cells, FluxOR thallium flux fluorescence. inhibition, % at 10 µM. 43% of 4,900 active. AID 492992;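 active means thallium signal inhibited by more than 5 SD of the compound-free buffer control wells, on both duplicate plates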;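 further: 0% = assay buffer control wells without compound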
Kir2-1 spec: selectivity of KCNK9 modulators against mouse Kir2.1; shares compounds with KCNK9 block; Kir2.1 cells, FluxOR thallium flux fluorescence; inhibition, % at 10 µM; 4% of 4,900 active; AID 492993;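 active means thallium signal drop more than 5 SD beyond the mean of the no-compound control wells, seen in both duplicate plates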;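 further: signal is fluorescence rise after thallium addition divided by baseline fluorescence; plate controls were assay buffer only for no effect and full block by chlorpromazine control for full effect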
HEK293 Tl ctr: second check of KCNK9 modulator effects in non-induced HEK293 cells; FluxOR thallium flux; AID 492997; shares compounds with KCNK9 block; 40% of 4,900 active; inhibition, % at 10 µM;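 active means thallium signal drop beyond 5 SD of the untreated control mean, on both duplicate plates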;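 further: plate controls were buffer only IC0 wells for no effect and SID17386958 at its maximal inhibitory level for full effect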
An asterisk follows results filed as active; i = inactive; / = not tested or not shown; + = active, no number.

SMILES | KCNK3 block | KCNQ1 act | Kir21 block | KCNQ1 block | KCNK9 block | hERG rescue | KCNQ1 block val | CHO KCNQ1 ctr | KCNQ1 APC inh | KCNQ2 inh | KCNQ1-KCNE1 inh | KCNK9 block conf | Kir2-1 spec | HEK293 Tl ctr
Cc1cc(C(=O)Nc2ccc(Cl)cc2)c(C)n1-c1ccccc1 | i | i | -0.39 | 13* | i | -7.2 | 124.0* | 0.387 | i | 115.0%* | 98.0%* | i | i | i
CC(=O)c1ccc2c(c1)C1C=CCC1C(c1cc3c(cc1Br)OCO3)N2 (stereo not given) | i | i | -1.1 | 8* | -8.66* | -21.7 | 139.5* | 0.418 | i | 99.3%* | 145.0%* | 50.0%* | i | 37.0%*
Cc1cccc(C)c1OC1(c2ccccc2)OC(=O)c2ccccc21 (stereo not given) | i | i | 0.69 | 9* | -19.2* | -16.3 | 106.0* | 0.416 | i | 98.0%* | 138.0%* | 55.0%* | 32.5%* | 44.0%*
Cc1cccc(/C=C/c2onc(C)c2S(=O)(=O)N2CCC(C(=O)N3CCC(C)CC3)CC2)c1 | i | i | 0.84 | 6* | i | -8.0 | 51.5* | 0.44 | / | i | 56.5%* | i | i | i
CC1CCC(C(C)C)C(OC(=O)COC(=O)c2ccc(N)cc2)C1 (stereo not given) | i | i | 0.59 | i | i | -3.0 | / | / | / | / | / | i | i | i
CC(C)c1ccc(NC(=O)c2sccc2-n2cccc2)cc1 | i | i | 0.79 | 6* | -11.5* | -4.4 | 128.5* | 0.396 | + | 114.3%* | 178.5%* | 46.5%* | i | 43.5%*
CCn1c(=O)n(CC)c2cc(N3CCCC3)c(NC(=O)c3cc(Br)ccc3OC)cc21 | / | i | 1.59 | 9* | -17.6* | -26.7 | 161.5* | 0.327* | / | 122.7%* | + | 72.0%* | i | i
COc1cc(Cl)c(C)cc1NC(=O)CSc1ccc(C)cc1 | i | i | -0.04 | i | i | -4.0 | / | / | / | / | / | / | / | /
Cc1ccc2c(c1)N(C(=O)CCC(=O)N1CCN(c3ccccc3)CC1)CCO2 | i | i | 0.02 | i | i | -10.7 | / | / | / | / | / | / | / | /
COc1ccc(C(=O)C2CCCN(C(=O)c3cc(C(C)C)no3)C2)cc1F (stereo not given) | i | i | -0.01 | i | i | -5.2 | / | / | / | / | / | i | i | i
Cc1ccc(Cl)cc1NC(=O)c1cc(S(=O)(=O)N2CCOCC2)cn1C | i | i | -0.56 | i | i | -7.7 | / | / | / | / | / | / | / | /
Cc1ccccc1C(=O)c1cccn1CC(=O)NCCCN1CCCCC1 | i | i | 0.2 | i | i | -3.5 | / | / | / | / | / | / | / | /
CCCn1c(C)cc(C(=O)COC(=O)c2ccc(Cl)c(S(=O)(=O)N3CCCC3)c2)c1C | i | i | -1.61 | i | -18.4* | -2.4 | / | / | / | / | / | 65.0%* | i | i
Cc1ccc(S(=O)(=O)N(C)c2ccc(OC(=O)COc3ccccc3)cc2)cc1 | i | / | / | / | / | / | / | / | / | / | / | / | / | /
NC(=O)CSc1nnnn1-c1ccccc1Cl | i | i | -0.54 | i | i | -6.0 | / | / | / | / | / | / | / | /
FC(F)Sc1ccc(NC(=S)NC2CCC(NC(=S)Nc3ccc(SC(F)F)cc3)CC2)cc1 (stereo not given) | i | i | 1.22 | i | i | -5.1 | / | / | / | / | / | / | / | /
Cc1ccc(S(=O)(=O)N2CCN(Cc3ccccc3C(F)(F)F)CC2)cc1 | i | i | -0.82 | 10* | i | -11.8 | 85.0* | 0.409 | / | 94.0%* | 94.5%* | i | i | i
O=c1[nH]c(=S)[nH]cc1Oc1ccc(Cl)cc1 | i | / | / | / | / | / | / | / | / | / | / | / | / | /
CC(=O)c1sc2nc(-c3cccs3)cc(C(F)(F)F)c2c1N | i | i | -3.71 | 7* | -9.14* | -4.0 | 104.0* | 0.29* | / | i | 153.5%* | 41.5%* | 30.0%* | 65.5%*
COC(=O)NNC(=O)c1ccc(C(C)(C)C)cc1 | i | i | -1.36 | i | i | -4.5 | / | / | / | / | / | / | / | /
O=C(NC1CCCC1)C(c1cccnc1)N(Cc1ccccc1)C(=O)c1csnn1 (stereo not given) | i | i | 0.27 | i | i | -6.7 | / | / | / | / | / | / | / | /
Cc1cc(C)c(S(=O)(=O)c2ccccc2C)c(SCC(C)C)n1 | i | i | -0.12 | 9* | -14.2* | -10.7 | 115.0* | 0.417 | i | 112.0%* | 95.0%* | 50.0%* | i | 41.5%*
Cc1ccc(Cl)cc1NC(=O)CC(O)(C(F)(F)F)C(F)(F)F | i | i | 1.07 | 8* | -19.2* | -18.4 | 89.5* | 0.47 | / | i | 83.0%* | i | 29.0%* | 28.0%*
COc1ccc(-c2onc(C)c2-c2cnn(-c3ccccc3)c2)c(O)c1C | i | i | 0.22 | 6* | i | -9.9 | 44.0* | 0.404 | / | 115.3%* | 39.0%* | i | i | i
CCCNC(=O)c1c(CSc2ccc(Cl)cc2)noc1C(=O)NCc1ccccc1 | i | i | 0.66 | i | i | -6.6 | / | / | / | / | / | i | i | i
COc1ccc(-c2ocnc2C(=O)N2CCN(C(c3ccccc3)c3ccccc3)CC2)cc1 | i | i | -0.1 | 8* | -14.2* | -12.5 | 79.5* | 0.424 | / | 87.7%* | 94.5%* | 68.0%* | i | 36.5%*
CN(C(=O)CSc1nc(-c2ccc(C(C)(C)C)cc2)c(C#N)c(=O)[nH]1)C1CCCCC1 | i | i | 1.04 | 7* | i | -14.6 | 54.5* | 0.416 | / | 79.3%* | i | i | i | 29.0%*
COc1cccc(-n2cc(CN(C)Cc3nc(Cc4ccccc4)no3)cn2)c1 | i | i | 0.66 | i | i | -8.6 | / | / | / | / | / | i | i | i
